# Source: ChEMBL document CHEMBL1152965, “Synthesis and in vitro antiplasmodial evaluation of 4-anilino-2-trichloromethylquinazolines” (Bioorg Med Chem, 2009)
# Assays:
# Plasmodium falciparum = assay: Antimalarial activity as reduced parasitaemia after 48 hrs against chloroquine, pyrimethamine and proguanil-resistant Plasmodium falciparum W2 infected in type A+ human erythrocytes by flow cytometry; type: functional, organism-based; conditions: W2, 48 h
# K562 = assay: Cytotoxicity against human K562 cells after 72 hrs by flow cytometry; type: cell-based; conditions: K562, 72 h
# How it was run: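 Chemosensitive K562 subline, late log phase, in phenol-red-free RPMI with 10% serum. Compound range added in duplicate (DMSO <0.5%). After 72 h at 37 °C, 6% CO₂, cells stained with propidium iodide and live cells in a 100 µL sample counted by flow cytometry. IC50 from non-linear regression of dose-response curves, mean of three independent experiments.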
# HepG2 = assay: Cytotoxicity against human HepG2 cells after 72 hrs by MTT assay; type: cell-based; conditions: HepG2, 72 h
# How it was run: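 HepG2 cells plated in RPMI with 10% FBS and grown 24 h, then exposed to a range of compound concentrations for 72 h at 37 °C, 6% CO₂. MTT (5 mg/mL stock) added for 2 h, formazan dissolved in DMSO and read at 570 nm against 630 nm. Viability expressed as percent of untreated control. CC50 taken from the dose-response curve.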
# [1] = Selectivity index, ratio of IC50 for human K562 cells to IC50 for chloroquine, pyrimethamine and proguanil-resistant Plasmodium falciparum W2; type: toxicity, cell-based; conditions: K562 cells (cytotoxicity) versus Plasmodium falciparum W2, read-out: Ratio IC50
# How it was run: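 SI = K562 IC50 / W2 IC50. Live cells counted by flow cytometry after propidium iodide stain. IC50 by non-linear regression, mean of three independent experiments.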
# [2] = Selectivity index, ratio IC50 for human HepG2 cells to IC50 for chloroquine, pyrimethamine and proguanil-resistant Plasmodium falciparum W2; type: functional
# How it was run: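 SI = HepG2 IC50 / W2 IC50. MTT 2 h, formazan dissolved in DMSO, absorbance 570 nm (ref 630 nm). Viability as % of untreated control, IC50 from dose-response curve.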
# Toxoplasma gondii = assay: Antitoxoplasmic activity against Toxoplasma gondii tachyzoites infected in HFF assessed as beta-galactosidase activity after 96 hrs by colorimetric microtiter assay; type: functional, organism-based
# How it was run: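 Tachyzoites of the PRU-β-Gal strain. 10⁴ HFF cells per well grown to confluence in phenol-red-free RPMI with 10% FCS. Monolayers infected with 2.10³ parasites per well for 3 h, then compounds in DMSO (final <0.5%) added in triplicate. Incubated 96 h at 37 °C, 6% CO₂. CPRG added at 500 µM final for a further 24 h. Read at 570/630 nm, blanked on uninfected wells. IC50 from three independent experiments.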
Compound,IC50 (Plasmodium falciparum),IC50 (K562),IC50 (HepG2),selectivity ratio [1],Ratio IC50 [2],IC50 (Toxoplasma gondii)
Clc1ccc(Nc2nc(C(Cl)(Cl)Cl)nc3ccccc23)cc1Cl,5 µM,9 µM,8 µM,1.8,1.6,–
Clc1ccccc1Nc1nc(C(Cl)(Cl)Cl)nc2ccccc12,4.6 µM,> 50 µM,25 µM,> 10.9,5.5,–
CCc1nc(N)nc(N)c1-c1ccc(Cl)cc1 [PYRIMETHAMINE],–,5 µM,30 µM,–,–,2 µM
O=[N+]([O-])c1ccc(Nc2nc(C(Cl)(Cl)Cl)nc3ccccc23)cc1,2.8 µM,5 µM,6 µM,1.8,2.1,–
FC(F)(F)c1ccccc1Nc1nc(C(Cl)(Cl)Cl)nc2ccccc12,7.4 µM,30 µM,10 µM,4.1,1.4,–
CCCCNc1nc(C(Cl)(Cl)Cl)nc2ccccc12,14.3 µM,> 50 µM,16 µM,> 3.5,1.1,–
Clc1ccc(Nc2nc(C(Cl)(Cl)Cl)nc3ccccc23)cc1,3 µM,14 µM,9 µM,4.7,3,–
Clc1cccc(Cl)c1Nc1nc(C(Cl)(Cl)Cl)nc2ccccc12,21.9 µM,10 µM,23 µM,0.5,1.1,–
ClC(Cl)(Cl)c1nc(Nc2ccccc2Br)c2ccccc2n1,3 µM,> 30 µM,> 50 µM,> 10,>16.7,–
Clc1cccc(Nc2nc(C(Cl)(Cl)Cl)nc3ccccc23)c1Cl,14 µM,> 60 µM,> 100 µM,> 4.3,7.1,–
C[C@H]1c2cccc(O)c2C(=O)C2=C(O)[C@]3(O)C(=O)C(C(N)=O)=C(O)[C@@H](N(C)C)[C@@H]3[C@@H](O)[C@@H]21.O [DOXYCYCLINE],6.5 µM,15 µM,20 µM,2.3,3.1,–
O=[N+]([O-])c1cccc(Nc2nc(C(Cl)(Cl)Cl)nc3ccccc23)c1,3 µM,5 µM,10 µM,1.7,3.3,–
Cc1nc(Nc2cccc(C(F)(F)F)c2)c2ccccc2n1,42.5 µM,10 µM,20 µM,0.2,0.5,–
ClC(Cl)(Cl)c1nc(N2CCCC2)c2ccccc2n1,41.5 µM,> 125 µM,> 250 µM,> 3,>6,–
ClC(Cl)(Cl)c1nc(NCc2ccccc2)c2ccccc2n1,6.9 µM,> 50 µM,13 µM,> 7.2,1.9,–
FC(F)(F)Oc1ccc(Nc2nc(C(Cl)(Cl)Cl)nc3ccccc23)cc1,2.9 µM,6 µM,6 µM,2.1,2.1,–
Fc1cccc(Nc2nc(C(Cl)(Cl)Cl)nc3ccccc23)c1,4 µM,15 µM,16 µM,3.8,1,–
Clc1cc(Cl)cc(Nc2nc(C(Cl)(Cl)Cl)nc3ccccc23)c1,4 µM,9 µM,10 µM,2.2,2.5,–
COc1ccc(Nc2nc(C(Cl)(Cl)Cl)nc3ccccc23)cc1,6 µM,8 µM,7 µM,1.3,1.2,–
ClC(Cl)(Cl)c1nc(Nc2ccc(Br)cc2)c2ccccc2n1,1.5 µM,15 µM,10 µM,10,5.7,–
